The text below walks through data of article PMC7559020 (ACS infectious diseases, 2020).

Like-named read-outs stand apart in the source and are kept apart here.

Broadly, the EC50 is the concentration at which the effect is half-maximal. As a reminder, the CC50 is the concentration at which the toxic effect on the cells reaches its halfway point. One may read the IC50 as the point on the concentration scale where inhibition reaches its midpoint. Higher therefore signals lower potency.

For series [1], the system named is DENV2. The experiment in a line: Viral plaque reduction assay, DENV2 in A549 cells. Type of series: cell-based. The conditions noted are these: read-out: EC50-DN2 (A549). (In general: Plaques are areas of infected cells; plaque reduction assays count them against a control.)
The test system of series [2] is ZIKV. The experiment in a line: Viral titer reduction assay, ZIKV in A549 cells. It counts as cell-based, Zika virus. The essentials: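 ZIKV infection of human A549 lung carcinoma cells with test compound over a dose range. Virus titre reduction measured, run in triplicate. EC50 obtained by nonlinear regression fit of the dose–response curve.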
The test system of series [3] is A549 cells. The experiment in a line: WST-8 cell proliferation. Conditions: read-out: CC50 (A549); cell viability, A549 cells, 48 h.
A short description of series [4]: Repeated oral dosing toxicity in mice. It counts as in vivo, mouse. The conditions noted are these: repeated oral dosing 40 mg/kg/day for 7 days, N = 6.
Series [5] deals with ZIKV. Nature of the series: qRT-PCR of viral RNA from ZIKV-infected A549 cells. Type of series: cell-based, Zika virus.
Series [6] is described as follows: WST-8 cell proliferation. Conditions: human. A general note: Formazan colour is commonly taken as a measure of viable cells.
The subject of series [7] is ZIKV. The experiment in a line: Immunofluorescence assay. Type of series: cell-based, Zika virus. Conditions: IFA, anti-E 4G2, A549 cells. The essentials:
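ZIKV-infected cells treated with test compound or DMSO. Viral E protein detected with mouse monoclonal pan-flavivirus anti-E 4G2 and a DyLight 488 goat anti-mouse IgG secondary. Nuclei counterstained with Hoechst.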

The target in series [8] is MBP-NS3 L58A (Dengue virus type 2, UniProt P29990, L1533A). Nature of the series: SPR binding to MBP-NS3 mutant L58A. On the set-up: species or system DENV2. Conditions: L58A vs WT.
For series [9], the system named is ZIKV. Nature of the series: Time of addition experiment, ZIKV titer by plaque forming assay. It counts as cell-based, Zika virus. Conditions: 0.75 μM added at time points postinfection, titers at 48 h.
The target of series [10] is MBP-NS3 Y23A (Dengue virus type 2, UniProt P29990, Y1498A). Type of series: binding, DENV2. Conditions: Y23A vs WT.
For series [11], the system named is ZIKV. Nature of the series: ZIKV infection of 3D mini-brain organoids. Conditions: 1.5 μM. Type of series: cell-based, Zika virus.
Series [12] relates to ZIKV NS3. The experiment in a line: Western blot of ZIKV NS3 and polyprotein precursor in infected A549 cells. The conditions noted are these: A549, MOI 0.1, 48 h. It counts as cell-based, Zika virus. The essentials: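 Preseeded A549 cells were treated with a dose series of test compound or DMSO and infected with ZIKV at MOI 0.1. At 48 h post-infection, cells were washed, harvested, given protease inhibitor cocktail and lysed in SDS-PAGE loading buffer (95 °C, 10 min). Blots were probed with anti-ZIKV NS3 and anti-GAPDH. PP and NS3 band intensities were normalised to GAPDH, N = 3.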
Background: In western blotting, separated proteins are transferred to a membrane and probed.

For series [13], the system named is 3D organoids. Nature of the series: Toxicity on 3D mini-brain organoids. Type of series: cell-based, human. The conditions noted are these: 1.5 μM.
Series [14] has as its system ZIKV. The experiment in a line: ZIKV inhibition in human neural progenitor cells. Type of series: cell-based, Zika virus. The conditions noted are these: human iPSC-derived neural progenitor cells, IFA and qRT-PCR.
Series [15] deals with MBP-NS3 H60A (Dengue virus type 2, UniProt P29990, H1535A). Type of series: binding, DENV2. Conditions: H60A vs WT.
For series [16], the target named is viral NS3 protease (Dengue virus type 2, UniProt P29990). Nature of the series: Protein thermal shift assay. It counts as binding. Conditions: PTSA.
The subject of series [17] is MBP-NS3 I25A. Conditions: I25A vs WT.
Series [18] has as its target MBP-NS3 F46A (Dengue virus type 2, UniProt P29990, F1521A). It counts as binding, DENV2. Conditions: F46A vs WT.
Series [19] concerns ZIKV. The experiment in a line: ZIKV viremia mouse model. Type of series: in vivo, Zika virus. Conditions: data not shown.
Series [20] has as its target DENV2 NS2B–NS3 protease (Dengue virus type 2, UniProt P29990). The experiment in a line: NS2B–NS3 protease inhibition assay. Type of series: biochemical.
Series [21] deals with DENV2 replicon. The experiment in a line: DENV2 replicon assay. Conditions: Dengue virus, DENV2, BHK-21, 48 h, read-out: EC50-DN2 (DENV2 replicon cell line). It counts as cell-based.
[22] abbreviates: virus production, A549 cells, 48 h postinfection.
The mark [23] stands for this setting: read-out: EC50-ZK (A549), virus production, A549 cells.
Where [24] appears, read: Zika virus, A549, read-out: EC50-ZK (A549).

Consider `Nc1ccc(NC(=O)c2cc(Cl)ccc2O)c(Cl)c1` [HJC0129], for which the EC50 in series [1] (setting [22]) and in series [2] (setting [23]) was over 30 µM throughout. In addition, in series [3], the CC50 worked out at 176 µM.

With `CC(=O)Nc1ccc(NC(=O)c2cc(Cl)ccc2O)c(Cl)c1` [HJC0140], the EC50 in series [1] (setting [22]) and in [2] (setting [23]) was over 30 µM throughout.

Take `O=C(Nc1ccc2c(c1)S(=O)(=O)C=C2)c1cc(Cl)ccc1O` [HJC0149]: the figures for the EC50 in [1] (setting [22]) and in series [2] (setting [23]) were 0.9 µM and 1.1 µM, respectively. Moreover, in series [3], the cytotoxic concentration (CC50) came to 241 µM.

Consider `NCCCOc1ccc(Cl)cc1C(=O)Nc1ccc([N+](=O)[O-])cc1Cl` [HJC0308], for which the EC50 in series [1] (setting [22]) came out at 1.4 µM; in [2] (setting [23]) it was 6.2 µM. Also, the CC50 in series [3] stood at 17.7 µM.

Turning to `CN1CCN(CCOc2ccc(Cl)cc2C(=O)Nc2ccc([N+](=O)[O-])cc2Cl)CC1` [HJC0365], the EC50 in series [1] (setting [22]) came out at 6.4 µM; in [2] (setting [23]) it was 6 µM. Besides, the half-maximal cytotoxic concentration (CC50) in series [3] stood at 177 µM.

On to `CN1CCC(Oc2ccc(Cl)cc2C(=O)Nc2ccc([N+](=O)[O-])cc2Cl)CC1` [HJC0381], for which the EC50 in series [1] (setting [22]) turned out to be 1.2 µM; in [2] (setting [23]), 3.9 µM. Also, the CC50 in series [3] came to 91.1 µM.

Regarding `NCCCCOc1ccc(Cl)cc1C(=O)Nc1ccc([N+](=O)[O-])cc1Cl` [HJC0431], the EC50 in series [1] (setting [22]) was 2.2 µM; in [2] (setting [23]), 0.36 µM. The CC50 in [3] came to 28.4 µM.

`O=C(Nc1ccc([N+](=O)[O-])cc1Cl)c1cccc([N+](=O)[O-])c1O` [JMX0207, N-(2-Chloro-4-nitrophenyl)-2-hydroxy-3-nitrobenzamide]: in series [4], the signs of toxicity result was “did not display any sign of toxicity”. The concentration for a half-maximal effect (EC50) is 0.31 µM in series [1] (Dengue virus, DENV2, A549, 48 h) and 0.3 µM in [2] (setting [24]). Also, in [5], the “ZIKV RNA copy number” value is listed as “significantly reduced the ZIKV RNA copy number in a dose-dependent manner”. The compound also showed a CC50 at 48 h in [6] of 31.9 µM. The ZIKV antigen production result in [7] is “greatly reduced ZIKV antigen production”. Moreover, the “effect of mutation on binding” value in series [8] was “abolished the binding”. The “reduction of ZIKV titer by time of addition” value in series [9] was “equally effective in reducing ZIKV titer even at 24 h postinfection”. In addition, the “effect of mutation on binding affinity” value in series [10] and in series [18] was “do not have any effect” in each case. Also, the “ZIKV production from 3D organoids” value in series [11] (PFU assay, 5 dpi) is on record as “significantly inhibited”. The “protection of organoid slices from ZIKV infection (immunostaining)” value in series [11] (ZIKV PRVABC59, anti-E 4G2) is on record as “nearly completely protected the organoids from ZIKV infection”. In [11] (ZIKV-Venus, MOI 1, fluorescence imaging 7 dpi, vs DMSO), the “ZIKV infection in the 3D organoid” value is on record as “completely abolished ZIKV infection”. In series [12], the “high MW protein (unprocessed viral polyprotein precursor, PP)” value was “dose-dependent increase”. The “viral NS3 protein production” value in [12] is recorded as “dose-dependent reduction”. Further, the “toxic effect on 3D organoids” value in series [13] is given as “did not have any toxic effect”. Also, in series [14], the “ZIKV protein expression and RNA synthesis in HNPCs” value is “effectively inhibited”. Also, the “reduction of binding affinity by mutation” value in [15] and in series [17] was 2- to 3 fold throughout. In addition, in series [16], the “increase in Tm of the viral protein” value is 0.75 °C.

Turning to `O=C(Nc1ccc([N+](=O)[O-])cc1Cl)c1cc(Cl)ccc1O` [Niclosamide, reference compound], the EC50 in series [2] (setting [24]) is 0.48 µM; in [21] it was 2 µM. Besides, the “in vivo antiviral efficacy toward ZIKV” value in series [19] is reported as “did not show appreciable in vivo antiviral efficacy”. The same compound gave an IC50 in series [20] of 21.6 µM.
